aSyn 5UTR inh = MLPCN primary screen, SNCA 5' untranslated region. alpha-synuclein 5'UTR reporter, inhibitor activity. inhibition, % (tested at 7.5 µM). actives 0.82% (n = 300,000); in the data active = inhibition above about 60%;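 note: H4 neuroglioblastoma cells stably carrying SNCA 5'UTR luciferase fusion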
Mdm2 MdmX PPI = inhibitors of human Mdm2-MdmX association, primary screen, cell-based, luminescence, split luciferase, SaOS-2, uHTS | SaOS-2 split-luciferase Mdm2/MdmX complementation | AID 485346, 2010 | actives 3% (n = 330,000) | inhibition, % at 8 µM | Protein Mdm4 (Homo sapiens) + E3 ubiquitin-protein ligase Mdm2 (Homo sapiens), …;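 active = inhibition of at least 50% at 8 µM in the primary screen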
697 NFkB inh = inhibitors of PMA/ionomycin-induced NF-kB reporter, 697 cells, primary screen, B-cell NF-kB inhibitor project, cell-based, luminescence, uHTS | 697 B-cell NF-kB luciferase reporter, 16 h | inhibition, % at 4 µM | actives 0.33% (n = 330,000) | AID 435022, 2010; in the data active = inhibition above about 35%
VIM-2 inhibitor = VIM-2 metallo-beta-lactamase inhibitors, primary screen, biochemical, epi-absorbance readout, Pseudomonas aeruginosa enzyme; actives 0.89% (n = 290,000); purified VIM-2, nitrocefin hydrolysis, epi-absorbance fluorescence; inhibition, % at 5.6 µM;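 active = inhibition above the mean of all tested compounds plus 3 SD, cutoff set per screening run, cut at about 7.5% in these data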;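 note: red hydrolysis product quenches plate fluorescence so inhibitors raise well fluorescence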
IMP-1 inh = IMP-1 metallo-beta-lactamase inhibitors, primary screen, biochemical, epi-absorbance readout, Pseudomonas aeruginosa enzyme. metallo-beta-lactamase IMP-1 (Pseudomonas aeruginosa). purified IMP-1, nitrocefin hydrolysis, epi-absorbance fluorescence. inhibition, % at 5.6 µM. actives 0.45% (n = 290,000);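 active = inhibition above the mean plus 3 SD of all compounds in the same screening run, cut at about 4.5% in these data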
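Test system: recombinant IMP-1 enzyme, purified / Medium: HEPES buffer pH 7.1 with ZnSO4 and Brij 35 / Doses: single dose, 5.6 µM / Times: 25 °C, 15 min preincubation, 25 min reaction / Detection: Epi-absorbance via hydrolysed-nitrocefin quenching of white-plate fluorescence, 480/530 nm, EDTA stop / Evaluation: percent inhibition from optical density relative to buffer-blank wells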
Jurkat NFkB inh = inhibitors of induced NF-kB luciferase reporter, primary screen, TCR NF-kB activation inhibitor project, cell-based, luminescence, uHTS; Jurkat, PMA/ionomycin-induced NF-kB luciferase reporter; actives 0.53% (n = 330,000); AID 435003, 2010; inhibition, % at 4 µM; in the data active = inhibition above about 50%
Mdm2-MdmX conf = Mdm2-MdmX complex disruptors, retested hits, confirmation, luminescence, single concentration. actives 55% (n = 10,000). shares compounds with Mdm2 MdmX PPI. inhibition, % at 8 µM. Mdm2-MdmX binding, luminescent assay; in the data active = inhibition above about 40%
Full FLuc ctr = full-length luciferase signal inhibition, confirmation, counter-screen for Mdm2/MdmX interaction inhibitor project, cell-based, single concentration, SaOS-2; shares compounds with Mdm2 MdmX PPI; SaOS-2 full-length luciferase counterscreen, luminescence; inhibition, % at 8 µM; actives 77% (n = 6,200);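 active = mean inhibition at 8 µM reaching about 37%, which flags the compound as non-specific, limit read from the data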;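 note: p53-null SaOS-2 cells with luciferase driven by a doxycycline-inducible promoter; compound on cells about two nights before reading with doxycycline added after day one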
Each line names hits and unclear results; the compound was inactive in the other large screens (follow-up assays come after a bar, where shown). The list is not random: actives were taken first. Their share in the collection is about 4.7%.

O=C(CC1C[C@H](C(=O)N2CCCCC2)[C@@]2(CCc3ccccc3)c3[nH]c4ccccc4c3CCN2C1=O)NCc1ccco1 (some centres not stated)	Mdm2 MdmX PPI 52 (no result: aSyn 5UTR inh, VIM-2 inhibitor, IMP-1 inh) | Mdm2-MdmX conf inactive
COc1cc(OC)c2cc(C(=O)N/N=C/c3ccccc3O)[nH]c2c1	Mdm2 MdmX PPI 73 | Mdm2-MdmX conf 68 | Full FLuc ctr 38
CC1CN(C(=O)c2ccccc2NS(=O)(=O)c2ccc(Cl)cc2)CC(C)O1 (configuration not stated)	none (no result: aSyn 5UTR inh, VIM-2 inhibitor, IMP-1 inh)
CCCCCn1c(N)c(-c2nc3ccccc3s2)c2c([N+](=O)[O-])nn(C)c(=O)c21	Mdm2 MdmX PPI 87, IMP-1 inh 6.9 | Mdm2-MdmX conf inactive
CN(c1ccccc1)S(=O)(=O)c1cccc(C(=O)OCC(=O)NCc2ccc3c(c2)OCO3)c1	none
CCOC(=O)c1ccccc1Nc1cn(C(C)=O)c2ccccc12	Mdm2 MdmX PPI 58.5 | Mdm2-MdmX conf 46.5 | Full FLuc ctr 79.9
CCN1CCN(Cc2ccc(NC(=O)c3ccc(C)c(NC(=O)c4cccc5[nH]ccc45)c3)cc2C(F)(F)F)CC1	Mdm2 MdmX PPI 55 (no result: VIM-2 inhibitor, IMP-1 inh) | Mdm2-MdmX conf inactive
COc1cccc(-c2sc3cc(OC)c(OC)cc3c2-c2ccc(OCCN3CCCCC3)cc2)c1	Mdm2 MdmX PPI 78 (no result: aSyn 5UTR inh, VIM-2 inhibitor, IMP-1 inh, Jurkat NFkB inh) | Mdm2-MdmX conf inactive
O=C(Nc1ccc(F)cc1)C1=CC(=O)N2CCN=C2S1	none
Cc1cc(C(C)(C)CC(C)(C)C)ccc1OCCOCC[N+](C)(C)Cc1ccccc1	Mdm2 MdmX PPI 100 (no result: aSyn 5UTR inh, VIM-2 inhibitor, IMP-1 inh) | Mdm2-MdmX conf 96 | Full FLuc ctr 54
COc1ccccc1Nc1nc(NCC(C)C)nc(N)c1[N+](=O)[O-]	aSyn 5UTR inh 77, Mdm2 MdmX PPI 62 | Mdm2-MdmX conf 47 | Full FLuc ctr 59
Cn1nc(-c2ccc(Cl)cc2)c2cc(C(=O)NC3CC3)sc21	Mdm2 MdmX PPI 58.9 | Mdm2-MdmX conf inactive
Cc1cc(-c2nnc(SCC(=O)Nc3ccccc3C(F)(F)F)o2)c(C)n1-c1ccccc1	Mdm2 MdmX PPI 75 | Mdm2-MdmX conf 77 | Full FLuc ctr 103
COc1ccc(CNC(=O)COC(=O)c2ccccc2OCC(=O)Nc2ccc(SC(F)F)cc2)cc1	Mdm2 MdmX PPI 98.6 | Mdm2-MdmX conf inactive
CCOc1cccc(C2C(C(=O)c3cccs3)=C(O)C(=O)N2Cc2cccnc2)c1 (configuration not stated)	none
CC(C)=CCC/C(C)=C/CNC(=O)C[C@H]1C[C@H](C(=O)N2CCCCC2)[C@@]2(C)c3[nH]c4cc(-c5ccco5)ccc4c3CCN2C1=O	none (no result: aSyn 5UTR inh, VIM-2 inhibitor, IMP-1 inh, Jurkat NFkB inh)
Cc1ccc(C(=O)N/C(=C/c2ccc(-c3ccc([N+](=O)[O-])cc3)o2)C(=O)NCCCN(C)C)cc1	Mdm2 MdmX PPI 64 (no result: VIM-2 inhibitor, IMP-1 inh) | Mdm2-MdmX conf inactive
Cc1ccc(NC2=C/C(=N\S(=O)(=O)c3cccs3)c3ccccc3C2=O)c(C)c1	aSyn 5UTR inh 118, Mdm2 MdmX PPI 84 | Mdm2-MdmX conf 100 | Full FLuc ctr 52
C=C1CCC2[C@](C)(CO)[C@H](O)CC[C@@]2(C)[C@@H]1C/C=C1\C(=O)OC[C@H]1O (some centres not stated)	Mdm2 MdmX PPI 69 (no result: VIM-2 inhibitor, IMP-1 inh) | Mdm2-MdmX conf 63 | Full FLuc ctr inactive
CCN1CCN(c2ccc(NC(=O)CCc3c(C)nc4c(-c5ccccc5)c(C)nn4c3C)cc2)CC1	Mdm2 MdmX PPI 89, IMP-1 inh 4.9 | Mdm2-MdmX conf 44 | Full FLuc ctr 66
COc1nnc(-c2ccc(C)c(S(=O)(=O)NC(C)(C)CO)c2)c2ccccc12	none
Cc1occc(=O)c1OC(=O)Nc1ccc(Cl)c(Cl)c1	none (no result: aSyn 5UTR inh, Mdm2 MdmX PPI, 697 NFkB inh, Jurkat NFkB inh)
CCCNc1nc(C)cc(-c2cc(-c3ccccc3)on2)n1	none (no result: VIM-2 inhibitor, IMP-1 inh)
CCN(C(=O)COC(=O)c1ccc([N+](=O)[O-])o1)C1CCCCC1	none (no result: aSyn 5UTR inh, VIM-2 inhibitor, IMP-1 inh)
CCC(=O)Nc1nnc(S(=O)(=O)N(C)Cc2ccco2)s1	none

From PubChem
